# From ChEMBL document CHEMBL5058577, “EUbOPEN Chemogenomics Library 2 (Multiplex)” (2022)
# Test system: Fibroblast
# Experiment: Multiplex assay against human fibroblast
# Type: toxicity, cell-based
# Procedure, shortened: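 Cells were classed with CellPathfinder machine-learning gating, first as Hoechst high-intensity objects or normal cells, then (normal cells) as healthy, pyknosed or fragmented nuclei, and finally (pyknosed cells) as mitotic or apoptotic. Staining of live cells at seeding used Hoechst33342, BioTracker Green Microtubule Cytoskeleton Dye, MitoTracker Red and Annexin V Alexa Fluor 680, with imaging on a CQ1 microscope at 37°C and 5% CO2 after compound addition. Tubulin, mitochondrial-mass and membrane-permeability phenotypes are per cents of healthy-nucleus cells.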
# [1] = 12 h, 1 µM, compound concentration 1 uM, replicate 1
# [2] = 12 h, 1 µM, compound concentration 1 uM, replicate 2
# [3] = 12 h, 10 µM, compound concentration 10 uM, replicate 1
# [4] = 12 h, 10 µM, compound concentration 10 uM, replicate 2
# [5] = 24 h, 1 µM, compound concentration 1 uM, replicate 1
# [6] = 24 h, 1 µM, compound concentration 1 uM, replicate 2
# [7] = 24 h, 10 µM, compound concentration 10 uM, replicate 1
# [8] = 24 h, 10 µM, compound concentration 10 uM, replicate 2
# [9] = 48 h, 1 µM, compound concentration 1 uM, replicate 1
# [10] = 48 h, 1 µM, compound concentration 1 uM, replicate 2
# [11] = 48 h, 10 µM, compound concentration 10 uM, replicate 1
# [12] = 48 h, 10 µM, compound concentration 10 uM, replicate 2
compound,measurement,setting,value
CCCN1CCC[C@@H]2Cc3n[nH]cc3C[C@H]21.Cl [QUINPIROLE HYDROCHLORIDE],Population Apoptotic (%),[1],45%
same,Population Fragmented Nuclei (%),[1],14%
same,Population Healthy Nuclei (%),[1],65%
same,Population Hoechst High Intensity Objects (%),[1],2%
same,Population Membrane Permeable-Phenotype (%),[1],0%
same,Population Mitochondria Different-Phenotype (%),[1],3%
same,Population Mitotic Cells (%),[1],54%
same,Population Normal (%),[1],97%
same,Population Pyknosed Nuclei (%),[1],20%
same,Population Tubulin-Different-Phenotype (%),[1],17%
same,Total Cell Count,[1],156
same,Population Apoptotic (%),[2],52%
same,Population Fragmented Nuclei (%),[2],22%
same,Population Healthy Nuclei (%),[2],60%
same,Population Hoechst High Intensity Objects (%),[2],6%
same,Population Membrane Permeable-Phenotype (%),[2],7%
same,Population Mitochondria Different-Phenotype (%),[2],6%
same,Population Mitotic Cells (%),[2],47%
same,Population Normal (%),[2],93%
same,Population Pyknosed Nuclei (%),[2],17%
same,Population Tubulin-Different-Phenotype (%),[2],50%
same,Total Cell Count,[2],139
same,Population Apoptotic (%),[3],58%
same,Population Fragmented Nuclei (%),[3],16%
same,Population Healthy Nuclei (%),[3],68%
same,Population Hoechst High Intensity Objects (%),[3],4%
same,Population Membrane Permeable-Phenotype (%),[3],1%
same,Population Mitochondria Different-Phenotype (%),[3],6%
same,Population Mitotic Cells (%),[3],41%
same,Population Normal (%),[3],95%
same,Population Pyknosed Nuclei (%),[3],15%
same,Population Tubulin-Different-Phenotype (%),[3],33%
same,Total Cell Count,[3],115
same,Population Apoptotic (%),[4],45%
same,Population Fragmented Nuclei (%),[4],23%
same,Population Healthy Nuclei (%),[4],59%
same,Population Hoechst High Intensity Objects (%),[4],2%
same,Population Membrane Permeable-Phenotype (%),[4],10%
same,Population Mitotic Cells (%),[4],54%
same,Population Normal (%),[4],97%
same,Population Pyknosed Nuclei (%),[4],17%
same,Population Tubulin-Different-Phenotype (%),[4],55%
same,Total Cell Count,[4],184
same,Population Apoptotic (%),[5],52%
same,Population Fragmented Nuclei (%),[5],21%
same,Population Healthy Nuclei (%),[5],64%
same,Population Hoechst High Intensity Objects (%),[5],1%
same,Population Membrane Permeable-Phenotype (%),[5],0%
same,Population Mitochondria Different-Phenotype (%),[5],2%
same,Population Mitotic Cells (%),[5],47%
same,Population Normal (%),[5],98%
same,Population Pyknosed Nuclei (%),[5],13%
same,Population Tubulin-Different-Phenotype (%),[5],13%
same,Total Cell Count,[5],172
same,Population Apoptotic (%),[6],34%
same,Population Fragmented Nuclei (%),[6],28%
same,Population Healthy Nuclei (%),[6],53%
same,Population Hoechst High Intensity Objects (%),[6],2%
same,Population Membrane Permeable-Phenotype (%),[6],1%
same,Population Mitochondria Different-Phenotype (%),[6],7%
same,Population Mitotic Cells (%),[6],65%
same,Population Pyknosed Nuclei (%),[6],17%
same,Population Tubulin-Different-Phenotype (%),[6],41%
same,Total Cell Count,[6],150
same,Population Apoptotic (%),[7],75%
same,Population Fragmented Nuclei (%),[7],22%
same,Population Healthy Nuclei (%),[7],67%
same,Population Hoechst High Intensity Objects (%),[7],2%
same,Population Membrane Permeable-Phenotype (%),[7],0%
same,Population Mitochondria Different-Phenotype (%),[7],7%
same,Population Mitotic Cells (%),[7],25%
same,Population Normal (%),[7],97%
same,Population Pyknosed Nuclei (%),[7],10%
same,Population Tubulin-Different-Phenotype (%),[7],32%
same,Total Cell Count,[7],119
same,Population Apoptotic (%),[8],55%
same,Population Fragmented Nuclei (%),[8],38%
same,Population Healthy Nuclei (%),[8],51%
same,Population Hoechst High Intensity Objects (%),[8],1%
same,Population Membrane Permeable-Phenotype (%),[8],7%
same,Population Mitochondria Different-Phenotype (%),[8],3%
same,Population Mitotic Cells (%),[8],45%
same,Population Normal (%),[8],98%
same,Population Pyknosed Nuclei (%),[8],9%
same,Population Tubulin-Different-Phenotype (%),[8],39%
same,Total Cell Count,[8],209
same,Population Apoptotic (%),[9],68%
same,Population Fragmented Nuclei (%),[9],23%
same,Population Healthy Nuclei (%),[9],62%
same,Population Hoechst High Intensity Objects (%),[9],3%
same,Population Membrane Permeable-Phenotype (%),[9],0%
same,Population Mitochondria Different-Phenotype (%),[9],3%
same,Population Mitotic Cells (%),[9],32%
same,Population Normal (%),[9],96%
same,Population Pyknosed Nuclei (%),[9],14%
same,Population Tubulin-Different-Phenotype (%),[9],21%
same,Total Cell Count,[9],175
same,Population Apoptotic (%),[10],38%
same,Population Fragmented Nuclei (%),[10],37%
same,Population Healthy Nuclei (%),[10],53%
same,Population Hoechst High Intensity Objects (%),[10],1%
same,Population Membrane Permeable-Phenotype (%),[10],8%
same,Population Mitochondria Different-Phenotype (%),[10],4%
same,Population Mitotic Cells (%),[10],61%
same,Population Normal (%),[10],98%
same,Population Pyknosed Nuclei (%),[10],8%
same,Population Tubulin-Different-Phenotype (%),[10],42%
same,Total Cell Count,[10],157
same,Population Apoptotic (%),[11],53%
same,Population Fragmented Nuclei (%),[11],23%
same,Population Healthy Nuclei (%),[11],65%
same,Population Hoechst High Intensity Objects (%),[11],1%
same,Population Membrane Permeable-Phenotype (%),[11],2%
same,Population Mitochondria Different-Phenotype (%),[11],6%
same,Population Mitotic Cells (%),[11],46%
same,Population Normal (%),[11],98%
same,Population Pyknosed Nuclei (%),[11],11%
same,Population Tubulin-Different-Phenotype (%),[11],31%
same,Total Cell Count,[11],119
same,Population Apoptotic (%),[12],46%
same,Population Fragmented Nuclei (%),[12],43%
same,Population Healthy Nuclei (%),[12],48%
same,Population Hoechst High Intensity Objects (%),[12],3%
same,Population Mitochondria Different-Phenotype (%),[12],4%
same,Population Mitotic Cells (%),[12],53%
same,Population Normal (%),[12],96%
same,Population Pyknosed Nuclei (%),[12],8%
same,Population Tubulin-Different-Phenotype (%),[12],48%
same,Total Cell Count,[12],192
